# From publication PMC6663923 (Acta Pharmaceutica Sinica. B, 2019)
# Where two headings read alike, the source gives them in different places.
# Experiments:
# recombinant LSD1 [1] = target: T1, recombinant LSD1 (Homo sapiens, UniProt O60341); test: LSD1 enzymatic assay; format: biochemical
# recombinant LSD1 [2] = target: T1, recombinant LSD1; test: Reversibility analysis; format: biochemical; details: 80-fold dilution
# Summary of the method: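 Recombinant LSD1 (2.5 μg) was preincubated for 1 h with the test compound (312.5 μmol/L), a reference inhibitor (600 μmol/L) or DMSO. Aliquots were then diluted 80-fold into HRP-coupled assay solution containing substrate and coupling reagents, and residual demethylase activity was measured.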
# glioma stem cells (GSCs) = details: cited from earlier work
structure (smiles),measurement,setting,value
CCCSc1nc(Sc2nc3ccccc3s2)c2nnn(CCOCCO)c2n1 [Compound 8l],LSD1 inhibitory effect (in words),recombinant LSD1 [1]; recombinant LSD1,moderate inhibitory effect
C#CCSc1nc(Sc2nnnn2-c2ccccc2)c2nnn(Cc3ccc(C(C)C)cc3)c2n1 [Compound 15x],IC50,"recombinant LSD1 [1]; read-out: LSD1 IC50, recombinant LSD1",55 nM
C#CCSc1nc(Sc2nnnn2-c2ccccc2)c2nnn(Cc3ccc(OC)cc3)c2n1 [Compound 15y],IC50,"recombinant LSD1 [1]; LSD1 IC50, recombinant LSD1",140 nM
"OCCNc1cc(Sc2nnnn2-c2ccccc2)nc(SCc2ccccc2)n1 [Compound 22b, 2-((2-(Benzylthio)-6-((1-phenyl-1H-tetrazol-5-yl)thio)pyrimidin-4-yl)amino)ethan-1-ol]",IC50,"recombinant LSD1 [1]; LSD1 IC50, recombinant LSD1",> 10000 nM
O=C(O)c1ccc(CN2CCC(CN[C@@H]3C[C@H]3c3ccccc3)CC2)cc1 [GSK2879552],reversibility of LSD1 inhibition (in words),recombinant LSD1 [2],failed to recover the activity of LSD1
NC1CC1c1cccc(OCC[C@H](NC(=O)c2ccccc2)C(=O)NCc2ccccc2)c1 (stereo partly drawn) [NCL-1],cell viability of GSCs (in words),glioma stem cells (GSCs),significantly reduced the cell viability
